{"data": "Results pooled from the literature", "target": "Misshapen-like kinase 1 (MINK1, Homo sapiens, UniProt Q8N4C8)", "note": "Protocols differ between the studies behind these lines."}
{"SMILES": "COc1ncc2cc3ccccc3nc2c1C#N", "assay": "cell-free assay, competition with immobilised ligand", "setting": "5 µM", "remaining binding [%]": 99}
{"SMILES": "C[C@H]1CCN(c2nccc(-c3cnn4ncccc34)n2)C1", "assay": "binding", "setting": "1 µM", "remaining binding [%]": 71}
{"SMILES": "O=C(c1ccc(Nc2ncc(Cl)c(-c3cc4ccccc4s3)n2)cc1)N1CCC(N2CCCC2)CC1", "assay": "binding, competition with immobilised ligand", "setting": "1 µM", "remaining binding [%]": 42}
{"SMILES": "N#Cc1ccc(Nc2ccc3[nH]c(=O)[nH]c3c2)c(Cl)c1", "assay": "cell-free assay, competition with immobilised ligand", "setting": "1 µM", "remaining binding [%]": 91}
{"SMILES": "O=C(c1ccc(Nc2nccc(-c3cc4ccccc4s3)n2)cc1)N1CCC(N2CCCC2)CC1", "assay": "binding, competition with immobilised ligand", "setting": "1 µM", "remaining binding [%]": 57}
{"SMILES": "O=C(Nc1c[nH]nc1C(=O)NC1CCNCC1)c1cc(F)cc(F)c1", "assay": "binding, competition with immobilised ligand", "setting": "1 µM", "remaining binding [%]": 93}
{"SMILES": "CN(CCCC(F)(F)F)c1nccc(-c2cnn3ncccc23)n1", "assay": "binding", "setting": "1 µM", "remaining binding [%]": 100}
{"SMILES": "CSc1cccnc1N1CCN(Cc2nc3ccccc3[nH]2)CC1", "assay": "cell-free assay, competition with immobilised ligand", "setting": "1 µM", "remaining binding [%]": 89}
{"SMILES": "CN(c1nccc(-c2cnn3ncccc23)n1)C1CC1", "assay": "binding", "setting": "1 µM", "remaining binding [%]": 100}
{"SMILES": "C[C@H](c1cccc(C#N)c1)n1cc(Cl)cc(C(N)=O)c1=N", "assay": "cell-free assay, competition with immobilised ligand", "setting": "1 µM", "remaining binding [%]": 88}
{"SMILES": "FC(F)(F)Oc1cccc(-c2cnc3ccc(-c4ccncc4)nn23)c1", "assay": "binding, competition with immobilised ligand", "setting": "5 µM", "remaining binding [%]": 7.2}
{"SMILES": "O=C(O)[C@H]1[C@H](Cn2nnc3ccccc3c2=O)CC[C@@H]1C(=O)c1ccc(OCCC2CCOCC2)cc1", "assay": "cell-free assay, competition with immobilised ligand", "setting": "1 µM", "remaining binding [%]": 100}
{"SMILES": "CNC(=O)[C@@H]1CC[C@@H](n2c(-c3ccc4cnccc4c3)nc3ccc(C(=O)NCc4cccc(C(N)=O)c4)cc32)C1", "assay": "binding, competition with immobilised ligand", "setting": "1 µM", "remaining binding [%]": 94}
{"SMILES": "O=C(NCCCN1CCOCC1)c1ccc(Nc2ncc(Cl)c(-c3ccc(Cl)s3)n2)cc1", "assay": "binding, competition with immobilised ligand", "setting": "1 µM", "remaining binding [%]": 20}
{"SMILES": "CN(C)c1nccc(-c2cnn3ncccc23)n1", "assay": "binding", "setting": "1 µM", "remaining binding [%]": 81}
{"SMILES": "CNCc1ccccc1-c1csc([C@H](C)Nc2nc(C)nc3cc(OC)c(OC)cc23)c1", "assay": "cell-free assay, competition with immobilised ligand", "setting": "1 µM", "remaining binding [%]": 88}
{"SMILES": "N[C@@H]1CCN(c2nccc(-c3cnn4ncccc34)n2)C1", "assay": "binding", "setting": "1 µM", "remaining binding [%]": 96}
{"SMILES": "CC(C)(O)c1cncc(-c2nc3ccc(F)cc3n2C2CC2)c1", "assay": "cell-free assay, competition with immobilised ligand", "setting": "1 µM", "remaining binding [%]": 100}
{"SMILES": "COc1ccnn2ncc(-c3ccnc(N(C)C)n3)c12", "assay": "binding", "setting": "1 µM", "remaining binding [%]": 81}
{"SMILES": "C=CC(=O)N1CCC(C(=O)NCC(=O)N2CCN(c3nc(-c4cnc(N)nc4C(F)F)nc(N4CCOCC4)n3)CC2)CC1", "assay": "binding, competition with immobilised ligand", "setting": "1 µM", "remaining binding [%]": 99}
{"SMILES": "O=C(NC[C@@H]1[C@H]2CN(C(=O)OCc3cc(C(F)(F)F)cc(C(F)(F)F)c3)C[C@@H]12)c1ccc2[nH]nnc2c1", "assay": "cell-free assay, competition with immobilised ligand", "setting": "1 µM", "remaining binding [%]": 72}
{"SMILES": "Cc1cnn2ncc(-c3ccnc(N(C)C)n3)c2c1", "assay": "binding", "setting": "1 µM", "remaining binding [%]": 92}
